Laboratory results from ChEMBL document CHEMBL1926683, “Synthesis and anticancer activity of 4β-alkylamidochalcone and 4β-cinnamido linked podophyllotoxins as apoptotic inducing agents” (Eur J Med Chem, 2012).

Assays:
Assay type in all cases: functional, cell-based
HT-29 = test: Anticancer activity against human HT-29 cells after 48 hrs by MTT assay; details: HT-29, 48 h
Procedure, shortened: (§1)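 MTT assay. Cells seeded at 1 × 10⁴/well in DMEM with 10% FBS and held 24 h at 37 °C in CO₂. Compounds were diluted in culture medium and added alongside vehicle controls, then incubated 48 h. MTT (5 mg/ml stock) was added for 4 h. Supernatant was removed, formazan dissolved in DMSO, and absorbance read at 540 nm.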

A-375 = test: Anticancer activity against human A375 cells after 48 hrs by MTT assay; details: A-375, 48 h; procedure, shortened: as §1
A549 = test: Anticancer activity against human A549 cells after 48 hrs by MTT assay; details: A549, 48 h; procedure, shortened: as §1
MCF7 = test: Anticancer activity against human MCF7 cells after 48 hrs by MTT assay; details: MCF7, 48 h; procedure, shortened: as §1
ACHN = test: Anticancer activity against human ACHN cells after 48 hrs by MTT assay; procedure, shortened: as §1

Structure (SMILES) | IC50 (HT-29) | IC50 (A-375) | IC50 (A549) | IC50 (MCF7) | IC50 (ACHN)
COc1ccc(C(=O)/C=C/c2ccc(OCCCCCC(=O)N[C@@H]3c4cc5c(cc4[C@@H](c4cc(OC)c(OC)c(OC)c4)[C@H]4C(=O)OC[C@@H]43)OCO5)c(OC)c2)cc1 | 16 µM | 13 µM | 19 µM | 12 µM | 10 µM
COc1cc(/C=C/C(=O)c2c(C)nc3ccccc3c2C)ccc1OCC(=O)N[C@@H]1c2cc3c(cc2[C@@H](c2cc(OC)c(OC)c(OC)c2)[C@H]2C(=O)OC[C@@H]21)OCO3 | 12.3 µM | 14.5 µM | 15.4 µM | 13.8 µM | 10.8 µM
COc1cc(/C=C/C(=O)c2ccc(F)cc2)ccc1OCCCCCC(=O)N[C@@H]1c2cc3c(cc2[C@@H](c2cc(OC)c(OC)c(OC)c2)[C@H]2C(=O)OC[C@@H]21)OCO3 | 11.7 µM | 11.4 µM | 5.9 µM | 15.8 µM | 9.3 µM
COc1cc([C@@H]2c3cc4c(cc3[C@@H](NC(=O)/C=C/c3ccc(Br)cc3)[C@H]3COC(=O)[C@H]23)OCO4)cc(OC)c1OC | 19.2 µM | 17.8 µM | 9.5 µM | 11.2 µM | 14.3 µM
COc1cc(C(=O)/C=C/c2ccc(OCCCCCC(=O)N[C@@H]3c4cc5c(cc4[C@@H](c4cc(OC)c(OC)c(OC)c4)[C@H]4C(=O)OC[C@@H]43)OCO5)cc2)cc(OC)c1OC | 15.3 µM | 18.4 µM | 21.5 µM | 24.8 µM | 16.5 µM
COc1cc([C@@H]2c3cc4c(cc3[C@@H](NC(=O)/C=C/c3ccc(F)cc3)[C@H]3COC(=O)[C@H]23)OCO4)cc(OC)c1OC | 7.1 µM | 9.5 µM | 6.8 µM | 14.6 µM | 18.6 µM
COc1cc([C@@H]2c3cc4c(cc3[C@@H](NC(=O)/C=C/c3ccc(Cl)c(Cl)c3)[C@H]3COC(=O)[C@H]23)OCO4)cc(OC)c1OC | 21 µM | 13.2 µM | 8.4 µM | 20.1 µM | 17.7 µM
COc1ccc(/C=C/C(=O)c2cc(OC)c(OC)c(OC)c2)cc1OCCCCCC(=O)N[C@@H]1c2cc3c(cc2[C@@H](c2cc(OC)c(OC)c(OC)c2)[C@H]2C(=O)OC[C@@H]21)OCO3 | 6.47 µM | 10.3 µM | 16.7 µM | 12.6 µM | 13.4 µM
O=C(O)/C=C/c1ccccc1 [CINNAMIC ACID] | 114 µM | 64 µM | 87 µM | 108 µM | 91 µM
COc1cc([C@@H]2c3cc4c(cc3[C@@H](NC(=O)/C=C/c3ccc([N+](=O)[O-])cc3)[C@H]3COC(=O)[C@H]23)OCO4)cc(OC)c1OC | 18.1 µM | 14.5 µM | 8.2 µM | 10.1 µM | 12.8 µM
COc1cc(/C=C/C(=O)c2ccc(F)cc2)ccc1OCC(=O)N[C@@H]1c2cc3c(cc2[C@@H](c2cc(OC)c(OC)c(OC)c2)[C@H]2C(=O)OC[C@@H]21)OCO3 | 21.6 µM | 12.2 µM | 26.4 µM | 19.1 µM | 26.7 µM
COc1cc(/C=C/C(=O)c2c(C)nc3ccccc3c2-c2ccccc2)ccc1OCC(=O)N[C@@H]1c2cc3c(cc2[C@@H](c2cc(OC)c(OC)c(OC)c2)[C@H]2C(=O)OC[C@@H]21)OCO3 | 7.75 µM | 7.7 µM | 13.4 µM | 11.2 µM | 15.7 µM
COc1ccc(/C=C/C(=O)N[C@@H]2c3cc4c(cc3[C@@H](c3cc(OC)c(OC)c(OC)c3)[C@H]3C(=O)OC[C@@H]32)OCO4)cc1 | 17.6 µM | 19.1 µM | 7.7 µM | 15.7 µM | 17.8 µM
COc1cc(C(=O)/C=C/c2ccc(OCC(=O)N[C@@H]3c4cc5c(cc4[C@@H](c4cc(OC)c(OC)c(OC)c4)[C@H]4C(=O)OC[C@@H]43)OCO5)cc2)cc(OC)c1OC | 12.4 µM | 25.8 µM | 19.1 µM | 24.2 µM | 10.2 µM
COc1cccc(C(=O)/C=C/c2ccc(OCCCCCC(=O)N[C@@H]3c4cc5c(cc4[C@@H](c4cc(OC)c(OC)c(OC)c4)[C@H]4C(=O)OC[C@@H]43)OCO5)c(OC)c2)c1 | 11.9 µM | 20.1 µM | 14.4 µM | 17.5 µM | 13.7 µM
COc1ccc(/C=C/C(=O)c2cc(OC)c(OC)c(OC)c2)cc1OCC(=O)N[C@@H]1c2cc3c(cc2[C@@H](c2cc(OC)c(OC)c(OC)c2)[C@H]2C(=O)OC[C@@H]21)OCO3 | 5.98 µM | 11.5 µM | 11.7 µM | 15.4 µM | 11.1 µM

Structure (SMILES) | IC50 (HT-29) | IC50 (A-375) | IC50 (A549) | IC50 (MCF7) | IC50 (ACHN)
COc1cc(/C=C/C(=O)c2cccc([N+](=O)[O-])c2)ccc1OCC(=O)N[C@@H]1c2cc3c(cc2[C@@H](c2cc(OC)c(OC)c(OC)c2)[C@H]2C(=O)OC[C@@H]21)OCO3 | 8.41 µM | 5.3 µM | 9 µM | 6.7 µM | 13.2 µM
COc1cc(/C=C/C(=O)c2cc(OC)c(OC)c(OC)c2)ccc1OCCCCCC(=O)N[C@@H]1c2cc3c(cc2[C@@H](c2cc(OC)c(OC)c(OC)c2)[C@H]2C(=O)OC[C@@H]21)OCO3 | 12.1 µM | 9.8 µM | 13.6 µM | 10.2 µM | 19.5 µM
COc1cc(/C=C/C(=O)N[C@@H]2c3cc4c(cc3[C@@H](c3cc(OC)c(OC)c(OC)c3)[C@H]3C(=O)OC[C@@H]32)OCO4)cc(OC)c1OC | 8.34 µM | 14 µM | 7.9 µM | 17.7 µM | 13.1 µM
COc1cc([C@@H]2c3cc4c(cc3[C@H](O)[C@H]3COC(=O)[C@H]23)OCO4)cc(OC)c1OC [PODOFILOX] | 0.78 µM | 2.62 µM | 3.75 µM | 1.18 µM | 2.12 µM
COc1cccc2c1C(=O)c1c(O)c3c(c(O)c1C2=O)C[C@@](O)(C(=O)CO)C[C@@H]3O[C@H]1C[C@H](N)[C@H](O)[C@H](C)O1 [DOXORUBICIN] | 1.06 µM | 5.51 µM | 2.18 µM | 2.02 µM | 0.79 µM
COc1cc(/C=C/C(=O)c2c(C)nc3ccccc3c2C)ccc1OCCCCCC(=O)N[C@@H]1c2cc3c(cc2[C@@H](c2cc(OC)c(OC)c(OC)c2)[C@H]2C(=O)OC[C@@H]21)OCO3 | 11.8 µM | 10.3 µM | 10.6 µM | 8.6 µM | 10.7 µM
COc1ccc(C(=O)/C=C/c2ccc(OCC(=O)N[C@@H]3c4cc5c(cc4[C@@H](c4cc(OC)c(OC)c(OC)c4)[C@H]4C(=O)OC[C@@H]43)OCO5)c(OC)c2)cc1 | 16.9 µM | 9.3 µM | 8.3 µM | 16.2 µM | 16.1 µM
O=C(O)/C=C/c1ccc(C(F)(F)F)cc1 | 75 µM | 91 µM | 56 µM | 142 µM | 128 µM
COc1cc([C@@H]2c3cc4c(cc3[C@@H](NC(=O)/C=C/c3ccc(Cl)cc3)[C@H]3COC(=O)[C@H]23)OCO4)cc(OC)c1OC | 11.4 µM | 5.7 µM | 8.8 µM | 13.7 µM | 7.54 µM
COc1cc(/C=C/C(=O)c2c(C)nc3ccccc3c2-c2ccccc2)ccc1OCCCCCC(=O)N[C@@H]1c2cc3c(cc2[C@@H](c2cc(OC)c(OC)c(OC)c2)[C@H]2C(=O)OC[C@@H]21)OCO3 | 8.9 µM | 6.8 µM | 7.7 µM | 2.2 µM | 9.46 µM
COc1cc(C(=O)/C=C/c2cccc(OCC(=O)N[C@@H]3c4cc5c(cc4[C@@H](c4cc(OC)c(OC)c(OC)c4)[C@H]4C(=O)OC[C@@H]43)OCO5)c2)cc(OC)c1OC | 15.6 µM | 18.2 µM | 16.8 µM | 24.4 µM | 9.1 µM
COc1cccc(C(=O)/C=C/c2ccc(OCC(=O)N[C@@H]3c4cc5c(cc4[C@@H](c4cc(OC)c(OC)c(OC)c4)[C@H]4C(=O)OC[C@@H]43)OCO5)c(OC)c2)c1 | 8.1 µM | 13.8 µM | 9.1 µM | 21.8 µM | 13.8 µM
COc1cc(/C=C/C(=O)c2cc(OC)c(OC)c(OC)c2)ccc1OCC(=O)N[C@@H]1c2cc3c(cc2[C@@H](c2cc(OC)c(OC)c(OC)c2)[C@H]2C(=O)OC[C@@H]21)OCO3 | 9.54 µM | 7.8 µM | 10.7 µM | 14.9 µM | 8.51 µM
COc1cc(/C=C/C(=O)c2cccc([N+](=O)[O-])c2)ccc1OCCCCCC(=O)N[C@@H]1c2cc3c(cc2[C@@H](c2cc(OC)c(OC)c(OC)c2)[C@H]2C(=O)OC[C@@H]21)OCO3 | 8.75 µM | 10.8 µM | 10.7 µM | 18.1 µM | 11.9 µM
COc1cc(C(=O)/C=C/c2cccc(OCCCCCC(=O)N[C@@H]3c4cc5c(cc4[C@@H](c4cc(OC)c(OC)c(OC)c4)[C@H]4C(=O)OC[C@@H]43)OCO5)c2)cc(OC)c1OC | 21.1 µM | 11.5 µM | 14.7 µM | 8.3 µM | 20.8 µM
